Measurements taken from ChEMBL document CHEMBL2021796, “Synthesis and biological evaluation of a series of thieno-expanded tricyclic purine 2'-deoxy nucleoside analogues” (Bioorg Med Chem, 2012).
pEC50, pIC50: −log10 of the molar value.

Tests used:
[1] = system: Mammalian orthoreovirus 1; experiment: Antiviral activity against Reovirus-1 infected in african green monkey Vero cells assessed as inhibition of virus-induced cytopathogenicity; assay type: functional, organism-based; details: Mammalian orthoreovirus 1, Vero
Outline: (§1)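 Confluent HEL, Vero or HeLa monolayers were infected with 100 CCID50 of virus while exposed to fivefold serial dilutions of compound. Virus-induced cytopathicity was scored when it reached completion in untreated infected controls. The EC50 is the concentration that inhibits cytopathicity by 50%.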

Sindbis virus = experiment: Antiviral activity against Sindbis virus infected in african green monkey Vero cells assessed as inhibition of virus-induced cytopathogenicity; assay type: functional, organism-based; outline: as §1
Punta Toro virus = experiment: Antiviral activity against Punta Toro virus infected in african green monkey Vero cells assessed as inhibition of virus-induced cytopathogenicity; assay type: functional, organism-based
Outline: (§2)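 Confluent HEL, Vero or HeLa monolayers were infected with 100 CCID50 of virus while exposed to fivefold serial dilutions of compound. Virus-induced cytopathicity was scored when it reached completion in untreated infected controls.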

Influenza A virus [2] = experiment: Antiviral activity against Influenza A virus H3N2 infected in MDCK cells assessed as inhibition of virus-induced cytopathogenicity; assay type: functional, organism-based
Outline: (§3)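 Nearly confluent MDCK cultures were infected while exposed to fivefold serial dilutions of compound. Cytopathicity was scored when it reached completion in untreated infected controls. The EC50 is the concentration that inhibits virus-induced cytopathicity by 50%.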

Influenza A virus [3] = experiment: Antiviral activity against influenza A virus H1N1 infected in MDCK cells assessed as inhibition of virus-induced cytopathogenicity; assay type: functional, organism-based; outline: as §3
Influenza B virus = experiment: Antiviral activity against influenza B virus infected in MDCK cells assessed as inhibition of virus-induced cytopathogenicity; assay type: functional, organism-based; outline: as §3
[4] = Cytotoxicity against HEL cells assessed as morphological changes by microscopic analysis; assay type: cell-based; details: human
Outline: (§4)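 Confluent HEL, Vero or HeLa cultures, or near-confluent MDCK cultures, exposed to fivefold compound dilutions in parallel with the antiviral cytopathicity tests. MCC is the lowest concentration causing microscopically visible alteration of cell morphology.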

[5] = Cytotoxicity against human HeLa cells assessed as morphological changes by microscopic analysis; assay type: cell-based; outline: as §4
[6] = Cytotoxicity against african green monkey Vero cells assessed as morphological changes by microscopic analysis; assay type: cell-based; details: chlorocebus sabaeus; outline: as §4
[7] = Cytotoxicity against MDCK cells assessed as morphological changes by microscopic analysis; assay type: cell-based, Canis lupus familiaris; details: dog; outline: as §4
L1210 = experiment: Cytostatic activity against mouse L1210 cells after 2 days by coulter counter analysis; assay type: functional, cell-based; details: L1210, 48 h
Outline: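 L1210 cells at 300,000–500,000 cells/mL were mixed 1:1 with compound dilutions and incubated for 2 days at 37 °C. Cells were counted with a Coulter counter. The IC50 is the concentration that inhibits proliferation by 50%.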

Human betaherpesvirus 5 [8] = experiment: Antiviral activity against Human cytomegalovirus AD169 infected in HEL cells assessed as inhibition of virus-induced cytopathogenicity after 7 days by Giemsa staining-based microscopic analysis; assay type: functional, organism-based; details: Human betaherpesvirus 5, AD169, HEL, 168 h
Outline: (§5)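 Confluent HEL fibroblasts infected with strains AD-169 and Davis at 100 PFU per well. After 2 h adsorption, residual virus removed and medium with test compound added, in duplicate. Incubated 7 days at 37 °C. Cytopathogenicity scored microscopically after ethanol fixation and Giemsa staining. EC50 read from graphic plots of % cytopathogenicity versus concentration.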

Human betaherpesvirus 5 [9] = experiment: Antiviral activity against Human cytomegalovirus Davis infected in HEL cells assessed as inhibition of virus-induced cytopathogenicity after 7 days by Giemsa staining-based microscopic analysis; assay type: functional, organism-based; details: Human betaherpesvirus 5, Davis, 168 h; outline: as §5
Human alphaherpesvirus 3 [10] = experiment: Antiviral activity against Varicella zoster virus OKA infected in HEL cells assessed as reduction in viral plaque formation after 5 days relative to control; assay type: functional, cell-based; details: Human alphaherpesvirus 3, strain Oka vaccine, 120 h
Outline: (§6)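 Confluent HEL cells were inoculated with 20 PFU VZV per well (Oka wild type or thymidine kinase-deficient 07-1). Residual virus was removed after 2 h and compound dilutions were added in duplicate. The EC50 is the concentration that reduces plaque formation by 50% after 5 days relative to untreated controls.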

Human alphaherpesvirus 3 [11] = experiment: Antiviral activity against Varicella zoster virus 07/1 infected in HEL cells assessed as reduction in viral plaque formation after 5 days relative to control; assay type: functional, organism-based; details: Human alphaherpesvirus 3, 07/1, HEL, 120 h; outline: as §6
Human alphaherpesvirus 1 [12] = experiment: Antiviral activity against Herpes simplex virus 1 KOS infected in HEL cells assessed as inhibition of virus-induced cytopathogenicity; assay type: functional, organism-based; details: Human alphaherpesvirus 1, KOS; outline: as §1
Human alphaherpesvirus 1 [13] = experiment: Antiviral activity against thymidine kinase-deficient Herpes simplex virus 1 infected in HEL cells assessed as inhibition of virus-induced cytopathogenicity; assay type: functional, organism-based; details: Human alphaherpesvirus 1, HEL
Outline: (§7)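 Confluent cell monolayers (Vero for parainfluenza-3, HEL for HSV-1 TK−) inoculated with 100 CCID50 of virus alongside fivefold compound dilutions. Cytopathicity recorded once complete in untreated infected controls. EC50 is the concentration inhibiting virus-induced cytopathicity by 50%.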

Human alphaherpesvirus 2 = experiment: Antiviral activity against Herpes simplex virus 2 G infected in HEL cells assessed as inhibition of virus-induced cytopathogenicity; assay type: functional, organism-based; details: Human alphaherpesvirus 2, strain G; outline: as §1
[14] = system: Vesicular stomatitis virus; experiment: Antiviral activity against Vesicular stomatitis virus infected in HEL cells assessed as inhibition of virus-induced cytopathogenicity; assay type: functional, organism-based; outline: as §2
[15] = system: Vesicular stomatitis virus; experiment: Antiviral activity against Vesicular stomatitis virus infected in HeLa cells; assay type: functional, organism-based; outline: as §1
Coxsackievirus B4 [16] = experiment: Antiviral activity against Coxsackie virus B4 infected in HeLa cells; assay type: functional, organism-based; details: Enterovirus B; outline: as §2
[17] = system: Respiratory syncytial virus; experiment: Antiviral activity against Respiratory syncytial virus infected in HeLa cells; assay type: functional, organism-based; details: human respiratory syncytial virus; outline: as §1
[18] = system: Human immunodeficiency virus 1; experiment: Antiviral activity against Human immunodeficiency virus 1 3B infected in human CEM cells assessed as inhibition of virus-induced giant cell formation after 4 days by microscopic analysis; assay type: functional, organism-based; details: CCRF-CEM, 96 h
Outline: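 CEM cells at about 3 × 10^5 cells/cm3 were infected with 100 CCID50/ml of virus and seeded into wells containing compound dilutions. After 4 days at 37 °C, giant cell formation was assessed under the microscope.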

[19] = system: Human immunodeficiency virus 2; experiment: Antiviral activity against Human immunodeficiency virus 2 ROD infected in human CEM cells assessed as inhibition of virus-induced giant cell formation after 4 days by microscopic analysis; assay type: functional, organism-based; details: Human immunodeficiency virus 2, ISOLATE ROD, CCRF-CEM, 96 h
Outline: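 CEM cells (~3 × 10^5 cells/cm3) infected with 100 CCID50 of HIV-2(ROD) per ml and seeded into microtiter wells holding compound dilutions. Incubated 4 days at 37 °C. Giant cell formation examined microscopically.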

Human respirovirus 3 = experiment: Antiviral activity against Parainfluenza-3 virus infected in african green monkey Vero cells assessed as inhibition of virus-induced cytopathogenicity; assay type: functional, organism-based; details: Human respirovirus 3, Vero; outline: as §7
Coxsackievirus B4 [20] = experiment: Antiviral activity against Coxsackie virus B4 infected in african green monkey Vero cells assessed as inhibition of virus-induced cytopathogenicity; assay type: functional, organism-based; details: Enterovirus B; outline: as §1

## Nc1nc2c(sc3ncn([C@H]4C[C@H](O)[C@@H](CO)O4)c32)c(=O)[nH]1
[1]
  pEC50: < 4.00
Sindbis virus
  pEC50: < 4.00
Punta Toro virus
  pEC50: < 4.00
Influenza A virus [2]
  pEC50: < 6.80
Influenza A virus [3]
  pEC50: < 6.80
Influenza B virus
  pEC50: < 6.80
[4]
  MCC: > 100 µM
[5]
  MCC: 100 µM
[6]
  MCC: 100 µM
[7]
  MCC: 0.8 µM
L1210
  pIC50: 3.84
Human betaherpesvirus 5 [8]
  pEC50: < 4.00
Human betaherpesvirus 5 [9]
  pEC50: < 4.00
Human alphaherpesvirus 3 [10]
  pEC50: 4.15
Human alphaherpesvirus 3 [11]
  pEC50: 4.15
Human alphaherpesvirus 1 [12]
  pEC50: < 4.00
Human alphaherpesvirus 1 [13]
  pEC50: < 4.00
Human alphaherpesvirus 2
  pEC50: < 4.00
[14]
  pEC50: < 4.00
[15]
  pEC50: 4.00
Coxsackievirus B4 [16]
  pEC50: < 4.00
[17]
  pEC50: < 4.00
[18]
  pEC50: ≤ 3.60
[19]
  pEC50: ≤ 3.60
Human respirovirus 3
  pEC50: < 4.00
Coxsackievirus B4 [20]
  pEC50: < 4.00

## Nc1ncnc2c1sc1ncn([C@H]3C[C@H](O)[C@@H](CO)O3)c12
[1]
  pEC50: 4.00
Influenza A virus [2]
  pEC50: < 5.40
Influenza A virus [3]
  pEC50: < 5.40
Influenza B virus
  pEC50: < 5.40
[4]
  MCC: ≥ 20 µM
[5]
  MCC: > 100 µM
[6]
  MCC: > 100 µM
[7]
  MCC: 20 µM
L1210
  pIC50: 4.28
Human betaherpesvirus 5 [8]
  pEC50: < 5.40
Human betaherpesvirus 5 [9]
  pEC50: < 5.40
Human alphaherpesvirus 3 [10]
  pEC50: 5.05
Human alphaherpesvirus 3 [11]
  pEC50: 5.05
Human alphaherpesvirus 1 [12]
  pEC50: < 4.70
Human alphaherpesvirus 1 [13]
  pEC50: < 4.70
Human alphaherpesvirus 2
  pEC50: < 4.70
[14]
  pEC50: < 4.70
[15]
  pEC50: < 4.00
Coxsackievirus B4 [16]
  pEC50: < 4.00
[17]
  pEC50: < 4.00
[18]
  pEC50: < 5.00
[19]
  pEC50: < 5.00
Human respirovirus 3
  pEC50: < 4.00
Coxsackievirus B4 [20]
  pEC50: < 4.00

## NC(=O)c1ncn([C@@H]2O[C@H](CO)[C@@H](O)[C@H]2O)n1 [RIBAVIRIN]
[1]
  pEC50: < 3.60
Sindbis virus
  pEC50: < 3.60
Influenza A virus [2]
  pEC50: 5.29
Influenza A virus [3]
  pEC50: 5.64
Influenza B virus
  pEC50: 5.35
[4]
  MCC: > 250 µM
[5]
  MCC: > 250 µM
[6]
  MCC: > 250 µM
Human alphaherpesvirus 1 [12]
  pEC50: < 3.60
Human alphaherpesvirus 2
  pEC50: < 3.60
[15]
  pEC50: 4.54
[18]
  pEC50: < 4.30
[19]
  pEC50: < 4.30
Human respirovirus 3
  pEC50: 4.07
Coxsackievirus B4 [20]
  pEC50: < 3.60
